For 99 molecules, cytotoxicity results are on record in ChEMBL document CHEMBL4513216, “Probing the Open Global Health Chemical Diversity Library for Multistage-Active Starting Points for Next-Generation Antimalarials” (ACS Infect Dis, 2020).

Structures are written as SMILES.

This data set in a line: Toxicity liver stage against HepG2, at 10uM. It is filed as cell-based. Details: test concentration 10 uM, cell line HepG2-A16-CD81EGFP. To be noted: human, HepG2-A16-CD81EGFP cells; read-out: INHIBITION
The method in brief: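 Uninfected HepG2-A16-CD81EGFP cells, 3 × 10^3 per well, 1536-well, plated on prespotted compound at 10 μM final, parasite-free screening media added to match infected plates; puromycin 10 μM positive, DMSO 0.5% negative; run in parallel with 48 h PbLuc assay at 37 °C, 5% CO2; viability by CellTiter-Glo luminescence, normalized to controls.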
For `CCOC(=O)C1CCCCN1Cc1c[nH]nc1-c1cc2ccccc2o1` (centres undefined), the cytotoxicity at 10 µM was 4.8%.
On to `O=C(CCc1cccs1)N1CCCCC1Cn1cccn1` (centres undefined), for which the cytotoxicity at 10 µM was found to be 1.54%.
Turning to `COCCn1ccc2cc(NC(=O)N(C)C(C)CSC)ccc21` (centres undefined), the cytotoxicity at 10 µM worked out at 0.08%.
Under `Cc1ccc(-c2nnc(NC(=O)c3ccn(C)c(=O)c3)[nH]2)s1` stands -1.15%.
For `CCOc1ccc(C(=O)NCc2ccnc(N3CCN(C)CC3)c2)cn1` the value was 0.935%.
For `CC(=O)NCCCSC1CCCN(c2ccccc2F)C1=O` (centres undefined) the value was -0.906%.
Consider `Cn1nc2c(cc1=O)CN(CC1CCCCO1)CC2` (centres undefined), for which the cytotoxicity at 10 µM was 2.58%.
Under `Cn1ccc(C(=O)NCc2cccc(Cn3ccnc3)c2)cc1=O` stands 8.42%.
For `CN(C)CCN(Cc1ccc(C#N)cc1)C(=O)c1ccn(C)c(=O)c1` the value was 16.8%; for `CCc1nc(C2CCCN(C(=O)C(C)(C)NS(C)(=O)=O)C2)no1` (centres undefined), -12.1%; for `COc1ccc(-c2n[nH]cc2CN(C)CCCN2CCOCC2)c(F)c1`, -2.26%.
For `CCN(Cc1ccncc1)C(=O)c1cn(CC2CCCNC2)nn1` (centres undefined) the value was 5.35%.
As for `CS(=O)(=O)NCCCNCc1cc(F)ccc1Br`, the cytotoxicity at 10 µM turned out to be 15.7%.
For `Cc1cc(F)ccc1CCNC(=O)NCC(C)N1CCOCC1` (centres undefined) the value was -1.35%.
For `O=C(NCC1CC1)Nc1cnc2cc(Cl)ccc2c1O` the value was -0.0788%.
Under `COc1cccc(COCC(O)CN(C)c2ccc(C)cc2C)c1` (centres undefined) stands 9.66%; under `Cc1ccc2nnc(C(=O)NCCCn3cccn3)nc2c1`, -7.93%; under `CCOc1ccc(Cl)cc1C(C(=O)O)N1CCCC1` (centres undefined), 0.95%.
For `Cc1noc([C@@H]2CCO[C@@H]3CCN(Cc4cccs4)C[C@@H]32)n1`, the cytotoxicity at 10 µM was -74.6%.
For the molecule `Cc1cccc(C(C(=O)N2CC(c3cccnc3)C2)N(C)C)c1` (centres undefined), the cytotoxicity at 10 µM is -4.8%.
For `CN(Cc1cnccn1)c1cncc(Br)c1` the value was -8.46%; for `CC(C)Cc1noc(CN(C)c2cc(C(C)C)nc3ccnn23)n1`, -7.55%.
Turning to `Cc1oc(CNC(=O)Cc2cccc(OC(F)F)c2)cc1C(=O)O`, the cytotoxicity at 10 µM was determined as 7.04%.
Consider `COc1ccc2nnc(CCCC(=O)NCc3ccccc3OC)n2n1`, for which the cytotoxicity at 10 µM was -5.95%.
`CC(C)Oc1ncccc1CNC(=O)NC(C)c1cccs1` (centres undefined): the cytotoxicity at 10 µM was -2.3%.
Under `CC(NCc1cccnc1)c1ccc(OCC(=O)NC2CC2)cc1` (centres undefined) stands 2.36%.
As for `CCCSc1ncc(C2CC(=O)NCc3nc4ccccn4c32)cn1` (centres undefined), the cytotoxicity at 10 µM was -6.53%.
For `Cc1ccc(CN2CCc3ncnc(-c4cccnc4)c3CC2)o1` the value was 1.06%; for `CC(=O)Cc1c(C)nn(-c2cncc(C(N)=O)c2)c1C`, -17.5%; for `CCc1noc(CN2CCCC2C(=O)OCc2ccccc2)n1` (centres undefined), -1.57%.
In the case of `CCn1c(CN2CCC(O)(C(=O)OC)CC2)nc2c(F)cccc21`, the cytotoxicity at 10 µM was -9.73%.
For `Cc1csc(CNC(=O)N(C)Cc2ccc3c(c2)OCCO3)n1` the value was 5.38%.
For `Cc1cc(C)nc(CN(C)C(=O)c2ccccc2C2CCNC2)c1` (centres undefined) the value was 1.64%.
For `Cc1ccn(CCNc2ncnc3c2CCN(c2cnccn2)CC3)n1` the value was -1.81%; for `Cc1n[nH]c(C)c1C1CCCN1C(=O)Cc1cccc(F)c1` (centres undefined), 4.8%; for `CCn1nc(C)cc1C(=O)N1C[C@@H]2C[C@@H](C)O[C@@H]2C1`, 5.53%.
In the case of `Cc1cnccc1-n1nc(C(C)C)nc1CCc1cnccn1`, the cytotoxicity at 10 µM came to 1.92%.
Under `CN1CCOC(CNC(=O)CCCOc2cccc(F)c2)C1` (centres undefined) stands -5.1%; under `CCCc1cnc(C)nc1N1CCC2(CC1)CNC(=O)O2`, 44.6%.
Under `CC(C)NC(=O)N1Cc2nccn2CC(COc2cccnc2)C1` (centres undefined) stands 7.77%; under `N#CC1(NC(=O)c2cc(Cl)c3c(c2)OCCCO3)CCC1`, -8.42%; under `O=c1[nH]ccn1CCCN1CC=C(c2cnn(-c3ccccc3)c2)CC1`, 7.95%.
Under `CS(=O)(=O)c1nccn1Cc1ccncc1` stands 14.5%; under `Cc1nc(C2CCCN(C(=O)COCc3ccccc3Cl)C2)no1` (centres undefined), 5.8%.
With `Fc1ccc(OCCCN2CCCC(Cn3cncn3)C2)cc1` (centres undefined), the cytotoxicity at 10 µM is -7.81%.
For `O=C(COCc1nc(-c2ccncc2)no1)NC1CCCCC1` the value was -8.19%.
`O=C(NC1CCc2[nH]c(=O)ccc2C1)C1CCOCC1` (centres undefined): the cytotoxicity at 10 µM was 1.42%.
For `O=C(C1CCOC1)N1CCN(Cc2cccnc2)c2ncccc2C1` (centres undefined) the value was 3.07%.
For `O=C(NCc1ccco1)Nc1ccc2nc(N3CCOCC3)oc2c1`, the cytotoxicity at 10 µM was found to be 4.17%.
Under `O=c1[nH]c(NCc2cccc(-c3ccccc3)c2)nc2c1CCNC2` stands 3.3%; under `COCC1CN(C(=O)[C@H]2CCCO2)Cc2nnn(CC3CC3)c21` (some centres undefined), -1.59%.
For `O=C(c1ccc2[nH]ccc2c1)N1Cc2nc(CN3CCCCC3)oc2C1` the value was 9.58%.
For `Cc1cc(CN(Cc2cccnc2)CC2CCCO2)on1` (centres undefined) the value was -7.03%; for `CC(C)c1nc(CN(C)C(=O)CNC(N)=O)cs1`, 17.4%.
In the case of `O=C(CCCc1ccccc1)N1CCCC(n2cncn2)C1` (centres undefined), the cytotoxicity at 10 µM is -18.3%.
For `O=C(NCCc1cccs1)[C@H]1CO[C@H]2CCN(C3CCC3)C[C@H]2C1` the value was -116%; for `CC(=O)CSc1nnc2n1N=CN(c1cccc(Cl)c1)C2`, 1.05%.
For `CN(Cc1ccco1)Cc1ccccc1CNC(=O)c1cnc[nH]1` the value was 2.6%.
Under `CCc1nc(CCn2cc(-c3nccn3C)nn2)no1` stands -55.3%; under `O=C(NC1CCS(=O)(=O)C1)c1sccc1OC(F)F` (centres undefined), -0.699%; under `Cc1cnn(-c2cncc(C(N)=O)c2)c1`, 3.04%.
For `CN1CCCCC1CCC(=O)NCCCn1nccc1C1CC1` (centres undefined), the cytotoxicity at 10 µM was -22.9%.
For `CN(Cc1nc2ccccc2n1C)C(=O)CCc1cscn1` the value was -159%; for `CCOC(=O)C1(O)CCN(C(=O)Nc2ccc(CC)cc2)CC1`, -130%.
For `Cn1cncc1CN1C[C@@H]2OCCN(c3ncccn3)[C@@H]2C1` the value was -67%.
For `CC(C)CCC(=O)N1CCC2(CC1)OCCO2` the value was -0.457%.
With `Cc1cc(C)c2nc(CNC3CCNC3=O)cc(O)c2c1` (centres undefined), the cytotoxicity at 10 µM is 5.92%.
Under `Cc1cc(C2CCCN(C(=O)CN3CCN(C)CC3)C2)n[nH]1` (centres undefined) stands -4.18%; under `COCc1nc2cc3c(cc2c(=O)o1)OCCCO3`, 1.19%; under `CC(C)[C@@H]1CN(Cc2ccccc2C#N)C[C@H]1N(C)C`, -18.7%.
On to `COCCN1CCC2(C1)CN(c1ncc(F)cn1)C2`, for which the cytotoxicity at 10 µM was 4.68%.
As for `COCC1CCCCN1C(=O)c1cc(-c2cccc(OC)c2)n[nH]1` (centres undefined), the cytotoxicity at 10 µM is 9.34%.
In the case of `Cn1c(=O)c2cc(C(=O)NCCOCC(F)(F)F)ccc2n(C)c1=O`, the cytotoxicity at 10 µM is -13.9%.
Under `CCOCc1cnc2n1CCN(C(=O)c1ccoc1C)C2C` (centres undefined) stands -98.3%; under `CCN(Cc1ccco1)C(=O)NCc1nnc2n1CCCCC2`, -4.73%.
Under `CCN1CCN(S(=O)(=O)c2cc(Cl)c(Cl)cc2C)CC1` stands 2.28%.
Take `Cc1nnc2n1CCN(Cc1csc(Cc3ccccc3)n1)C2`: the cytotoxicity at 10 µM was -9.41%.
For `CN(Cc1ccncc1)C1COC2(CCN(Cc3ccco3)CC2)C1` (centres undefined) the value was -77.9%.
For `Cn1cc(CNCCNc2ncc(Cl)cc2Cl)cn1` the value was -6.42%; for `Cn1cc(C(=O)N2CCN(Cc3ccccn3)CC2)ccc1=O`, 6.85%.
For `Cc1ccccc1CCCN(Cc1ccccn1)S(C)(=O)=O`, the cytotoxicity at 10 µM was found to be 9.53%.
Under `CCC(=O)N1CCC2(CCC(N3CCCC3)c3ccccc32)CC1` (centres undefined) stands -6.23%.
For `CCc1nc(CN2CCCC(NCc3cccc(C(N)=O)c3)C2)no1` (centres undefined) the value was 1.56%; for `Cc1sc2c(C3CCCN(C)C3)nc(C)n2c1C` (centres undefined), -26.9%.
Under `Cc1nn(C)c(C)c1CCC(=O)Nc1cccn(C)c1=O` stands -1.96%; under `COC(=O)c1ccc(NC(C)c2ccc3c(c2)NC(=O)CO3)nn1` (centres undefined), -4.75%.
Turning to `O=C(Nc1cc(C(F)(F)F)ccc1Cl)c1ccc(N2CCOCC2)nn1`, the cytotoxicity at 10 µM was -9.89%.
Under `COc1cnc(CSc2nnc(C)s2)cc1OCC(=O)NC(C)(C)C` stands 9.82%; under `CCOc1ccc2[nH]c(=O)c(CN3CCCC(CO)(CO)C3)cc2c1`, 22.3%; under `COCCN1CCCC2(CCC(=O)N2Cc2cccnc2)C1` (centres undefined), 4.32%.
For the molecule `Cn1cc(C(=O)N2CCOc3cc(F)ccc32)ccc1=O`, the cytotoxicity at 10 µM was -2.55%.
For `O=c1[nH]c(CCN2CCCCC2Cn2cccn2)nc2ccccc12` (centres undefined) the value was -16.4%.
With `Cn1cc(CN2CCc3c(nnn3C)C2COCc2ccccc2)cn1` (centres undefined), the cytotoxicity at 10 µM was -126%.
Under `Cc1cnc2c(S(=O)(=O)NC3CCS(=O)(=O)C3)cccc2c1` (centres undefined) stands -2.28%.
For `O=C(c1ccoc1)N1CC[C@H]2OCC[C@@]2(COc2ncccc2F)C1` the value was -9.31%; for `CN(CC(=O)NC(C)(C)C)C(=O)C1CC(c2cccc(F)c2)=NO1` (centres undefined), 19.5%; for `CC(NS(C)(=O)=O)C(=O)N(C)Cc1csc(-c2ccccc2)n1` (centres undefined), 2.5%.
Under `CC(OCC1CC1)C(=O)Nc1ncn(CC(=O)N2CCCCCC2)n1` (centres undefined) stands -15.2%; under `Cc1cccc(OCCC(=O)N2CCCN(C(N)=O)CC2)c1C`, -6.8%.
